Tests used:
[1] = test system: Radical scavenging activity; assay: Antioxidant activity assessed as DPPH radical scavenging activity; type: functional; parameters: concentration or dose not given beside the values
Method in brief: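 Scavenging of DPPH radical measured by ESR. Reaction mixtures contain 1.0 mM dpph and 1.0 mM 5-NI, both prepared in acetonitrile. The control contains no 5-NI. Signal recorded 1 min after the start of the reaction at microwave frequency 9.72 GHz and power 20 mW.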

Trypanosoma cruzi [2] = assay: Antitrypanosomal activity against Trypanosoma cruzi CL Brener epimastigotes after 5 days; type: functional, organism-based; conditions: 120 h
Method in brief: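 CL Brener epimastigotes grown at 28 °C in BHI–Tryptose with 5% FBS. Stationary-phase (10-day) cells inoculated at 1 × 10⁶ cells/mL into medium with drug from a DMSO stock (final DMSO ≤0.4%); control contains 0.4% DMSO. Growth followed by A600. Inhibition at day 5 is computed from the day 0 and day 5 absorbances relative to control. IC50 is the concentration reducing the absorbance ratio to 50%.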

Caco-2 = assay: Cytotoxicity against human Caco-2 cells at 25 uM by MTT assay; type: cell-based; conditions: caco-2, 25 µM
Method in brief: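 Caco-2 cells kept in DMEM-F12 with 10% FBS, penicillin and streptomycin at 37 °C, 5% CO₂. Cells plated at 5 × 10⁴ cells/mL, then exposed to compound in PBS for 2 h. After washing, cells incubated with 0.5 mg/mL MTT for 120 min at 37 °C. Formazan dissolved in DMSO for 10 min at 37 °C and read at 540 nm.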

Trypanosoma cruzi [3] = assay: Inhibition of parasitic respiration in Trypanosoma cruzi tulahuen epimastigotes assessed as oxygen uptake at 2 mM relative to control; type: functional
Trypanosoma cruzi [4] = assay: Inhibition of parasitic respiration in Trypanosoma cruzi tulahuen epimastigotes assessed as oxygen uptake at 0.83 mM relative to control; type: functional
Trypanosoma cruzi [5] = assay: Inhibition of parasitic respiration in Trypanosoma cruzi tulahuen epimastigotes assessed as oxygen uptake at 0.42 mM relative to control; type: functional
Trypanosoma cruzi [6] = assay: Inhibition of parasitic respiration in Trypanosoma cruzi tulahuen epimastigotes assessed as oxygen uptake at 0.208 mM relative to control; type: functional
Trypanosoma cruzi [7] = assay: Inhibition of parasitic respiration in Trypanosoma cruzi tulahuen epimastigotes assessed as oxygen uptake at 0.104 mM relative to control; type: functional

Structure (SMILES) | IC50 (Trypanosoma cruzi [2]) | Activity [1] | Cytotoxicity (Caco-2) | Oxygen uptake at 2000 µM (Trypanosoma cruzi [3]) | Oxygen uptake at 830 µM (Trypanosoma cruzi [4]) | Oxygen uptake at 420 µM (Trypanosoma cruzi [5]) | Oxygen uptake at 208 µM (Trypanosoma cruzi [6]) | Oxygen uptake at 104 µM (Trypanosoma cruzi [7])
O=[N+]([O-])c1ccc2c(c1)c(OCc1ccccc1)nn2CCCCCCN1CCCCC1 | 7.4 µM | < 30% | 33% |  |  |  |  | 
CCN(CC)CCn1nc(OCc2ccccc2)c2cc([N+](=O)[O-])ccc21 | 11.3 µM | < 30% | 30% |  |  |  |  | 
O=[N+]([O-])c1ccc2c(c1)c(OCc1ccccc1)nn2CCCCCN1CCCC1 | 7.5 µM | < 30% | 25% |  |  |  |  | 
O=[N+]([O-])c1ccc2c(c1)c(OCc1ccccc1)nn2CCCCCN1CCc2ccccc2C1 | 12.9 µM | < 30% | 15% |  |  |  |  | 
COc1nn(CCCN2CCCCC2)c2ccc([N+](=O)[O-])cc12 | > 25 µM | < 30% | 0% |  |  |  |  | 
O=[N+]([O-])c1ccc2c(c1)c(OCc1ccccc1)nn2CCN1CCCCC1 | 8.4 µM | < 30% | 27% |  |  |  |  | 
O=[N+]([O-])c1ccc2c(c1)c(OCc1ccccc1)nn2CCCCCN1CCCCCC1 | 10.5 µM | > 40% | 25% |  |  |  |  | 
COc1nn(CCN2CCCCC2)c2ccc([N+](=O)[O-])cc12 | > 25 µM | < 30% | 10% |  |  |  |  | 
O=[N+]([O-])c1ccc2c(c1)c(OCc1ccccc1)nn2CCCCCCBr | 19.3 µM | < 30% |  | 100% | 100% | 100% |  | 
CN(C)CCn1nc(OCc2ccccc2)c2cc([N+](=O)[O-])ccc21 | 25 µM | < 30% | 12% |  |  | 51% | 64% | 
CN(C)CCCCCCn1nc(OCc2ccccc2)c2cc([N+](=O)[O-])ccc21 | 9.4 µM | > 40% | 40% |  |  | 52% | 59% | 100%
O=[N+]([O-])c1ccc2c(c1)c(OCc1ccccc1)nn2CCN1CCOCC1 | > 25 µM | < 30% | 0% |  |  |  |  | 
O=[N+]([O-])c1ccc2c(c1)c(OCc1ccccc1)nn2CCCCCBr | 20.7 µM | < 30% |  | 38% | 100% | 100% |  | 

Second part, led by results:

IC50 (Trypanosoma cruzi [2]) | Structure (SMILES) | Activity [1] | Cytotoxicity (Caco-2) | Oxygen uptake at 2000 µM (Trypanosoma cruzi [3]) | Oxygen uptake at 830 µM (Trypanosoma cruzi [4]) | Oxygen uptake at 420 µM (Trypanosoma cruzi [5]) | Oxygen uptake at 208 µM (Trypanosoma cruzi [6]) | Oxygen uptake at 104 µM (Trypanosoma cruzi [7])
9.2 µM | CC(C)N(CCn1nc(OCc2ccccc2)c2cc([N+](=O)[O-])ccc21)C(C)C | < 30% | 0% |  |  |  |  | 
67.8 µM | COc1nn(CCCBr)c2ccc([N+](=O)[O-])cc12 | < 30% |  |  |  |  |  | 
> 25 µM | COc1nn(CCCN(C)C)c2ccc([N+](=O)[O-])cc12 | < 30% | 29% |  |  |  |  | 
> 25 µM | COc1nn(CCN(C)C)c2ccc([N+](=O)[O-])cc12 | < 30% | 15% |  |  |  |  | 
> 25 µM | COc1nn(CCN(C(C)C)C(C)C)c2ccc([N+](=O)[O-])cc12 | < 30% | 15% |  |  |  |  | 
> 25 µM | CCN(CC)CCn1nc(OC)c2cc([N+](=O)[O-])ccc21 | < 30% | 0% |  |  |  |  | 
> 25 µM | COc1nn(CCN2CCOCC2)c2ccc([N+](=O)[O-])cc12 | < 30% | 0% |  |  |  |  | 

Source: ChEMBL document CHEMBL1153109, “New potent 5-nitroindazole derivatives as inhibitors of Trypanosoma cruzi growth: synthesis, biological evaluation, and mechanism of action studies” (Bioorg Med Chem, 2009)
